Active and inactive are the calls of the source. The rule behind the calls is not given here.
Experiments:
MIA PaCa-2 [1] = test: Cytotoxicity against human MIA PaCa2 cells assessed as reduction in cell viability at 25 nM in presence of Fe2+ incubated for 72 hrs by cell titer-glo luminescent cell viability assay; assay type: functional, cell-based
Method in brief: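 MIAPACA2 cells were exposed to compound for 72 h with 20 μM Fe(II) or Zn(II) supplement. Proliferation was read by CellTiter-Glo ATP luminescence.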

MIA PaCa-2 [2] = test: Anti-OXPHOS activity in human MIA PaCa-2 cells assessed as reduction in oxygen consumption rate at 25 nM in presence of Cu2+ incubated for 24 hrs by […]; assay type: functional, cell-based; conditions: Mitochondria
Method in brief: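 Cellular Mito Stress Test: cells treated 24 h with 25 nM compound plus 20 μM Cu(II), then incubated in unbuffered DMEM with 25 mM glucose, 1 mM pyruvate and 2 mM glutamine. OCR was read on an XF24 analyzer and normalized per μg protein. It was read at baseline and after serial 1 μM oligomycin, 0.75 μM FCCP, and 1 μM rotenone plus myxothiazol.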

MIA PaCa-2 [3] = test: Induction of DNA damage in human MIA PaCa-2 cells assessed as decrease in ATP level at 25 nM in presence of Cu2+ incubated for 48 hrs by LC-MS/MS analysis; assay type: functional, cell-based
Method in brief: (§1)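 MIAPACA2 cells were given 25 nM compound plus 20 μM Cu(II) for 48 h in glucose-free DMEM with 10% dialyzed FBS and 11 mM [U-13C6]glucose. Nucleotide pools were quantified by LC-MS/MS with multiple reaction monitoring. Mean ± SD, n = 3, two-way ANOVA with Bonferroni correction.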

MIA PaCa-2 [4] = test: Induction of DNA damage in human MIA PaCa-2 cells assessed as increase in pH2A.X phosphorylation at 10 nM in presence of Cu2+ incubated for 48 hrs by immunoblot assay; assay type: functional, cell-based
Method in brief: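 Treated with 10 nM compound plus 20 μM Cu(II). Lysed in RIPA buffer with protease and phosphatase inhibitors, then sonicated and centrifuged at 20 000g, 4 °C. Protein measured by micro BCA, and equal amounts run on bis-tris gels. Primary antibodies in 5% BSA/TBST; HRP-linked anti-rabbit or anti-mouse secondaries at 1:2500. Chemiluminescent detection on film; representative blot.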

ASPC1 = test: Cytotoxicity against human ASPC1 cells assessed as reduction in cell viability in presence of Cu2+ incubated for 72 hrs by cell titer-glo luminescent cell viability assay; assay type: functional, cell-based; conditions: ASPC1, 72 h
Method in brief: (§2)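 Cells were grown in DMEM or RPMI with 10% FBS, without antibiotics, at 37 °C, 20% O2, 5% CO2. Adherent lines were seeded at 500 cells/well. Serially diluted compound was given with 20 μM Cu(II) (CuCl2) for 72 h; leukemia models received pre-formed 1:1 copper complex. ATP was read by CellTiter-Glo luminescence. IC50 is relative to DMSO-treated cells.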

143B = test: Cytotoxicity against human 143-BTK Rho0 cells assessed as reduction in cell viability at 25 to 100 nM incubated for 48 hrs by trypan blue assay; assay type: functional, cell-based; conditions: dose nM 25-100, time 48.0 hrs
Method in brief: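 143 BTK parental (WT) and ρ0 cells were exposed to the indicated compound concentrations plus 20 μM Cu(II) for 48 h. Viable cells were counted by trypan blue staining on a Vi-Cell counter. Mean ± SD, n = 2, Student t-test.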

BXPC-3 = test: Cytotoxicity against human BXPC-3 cells assessed as reduction in cell viability in presence of Cu2+ incubated for 72 hrs by cell titer-glo luminescent cell viability assay; assay type: functional, cell-based; conditions: BXPC-3, 72 h; method in brief: as §2
PANC-1 = test: Cytotoxicity against human PANC-1 cells assessed as reduction in cell viability in presence of Cu2+ incubated for 72 hrs by cell titer-glo luminescent cell viability assay; assay type: functional, cell-based; conditions: PANC-1, 72 h; method in brief: as §2
MIA PaCa-2 [5] = test: Induction of apoptosis in human MIA PaCa-2 cells assessed as increase in early apoptotic cells at 25 nM in presence of Cu2+ incubated for 72 hrs by annexin V and propidium iodide staining based flow cytometry analysis relative to control; assay type: functional
Method in brief: (§3)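 Cells given 25 nM compound with or without 20 μM Cu(II) and/or the ATR inhibitor VE-822 at 250 nM for 72 h. Stained with annexin V-FITC and propidium iodide, then analysed on a five-laser flow cytometer to score viable, early apoptotic, late apoptotic and necrotic fractions against vehicle.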

MIA PaCa-2 [6] = test: Induction of DNA damage in human MIA PaCa-2 cells assessed as decrease in dATP level at 25 nM in presence of Cu2+ incubated for 48 hrs by LC-MS/MS analysis; assay type: functional, cell-based
Method in brief: (§4)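 Cells in DMEM or RPMI with 10% FBS, 37 °C, 5% CO2. Treated with 25 nM compound plus 20 μM Cu(II) for 48 h. Nucleotide pools quantified by LC-MS/MS with multiple reaction monitoring. Cells were in glucose-free DMEM with 10% dialyzed FBS and 11 mM [U-13C6]glucose for 48 h, and glucose-labeled pools were compared. Mean ± SD, n = 3, two-way ANOVA with Bonferroni correction.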

MIA PaCa-2 [7] = test: Induction of DNA damage in human MIA PaCa-2 cells assessed as decrease in rGTP level at 25 nM in presence of Cu2+ incubated for 48 hrs by LC-MS/MS analysis; assay type: functional, cell-based; method in brief: as §4
HPAF-II = test: Cytotoxicity against human HPAF-II cells assessed as reduction in cell viability in presence of Cu2+ incubated for 72 hrs by cell titer-glo luminescent cell viability assay; assay type: functional, cell-based; method in brief: as §2
MIA PaCa-2 [8] = test: Induction of apoptosis in human MIA PaCa-2 cells assessed as decrease in viable cells at 25 nM incubated for 72 hrs by annexin V and propidium iodide staining based flow cytometry analysis relative to control; assay type: functional; method in brief: as §3
MIA PaCa-2 [9] = test: Induction of DNA damage in human MIA PaCa-2 cells assessed as decrease in TTP level at 25 nM in presence of Cu2+ incubated for 48 hrs by LC-MS/MS analysis; assay type: functional, cell-based; method in brief: as §1
[10] = Cytotoxicity against human HPDE cells assessed as reduction in cell viability in presence of Cu2+ incubated for 72 hrs by cell titer-glo luminescent cell viability assay; assay type: cell-based; method in brief: as §2
MIA PaCa-2 [11] = test: Induction of apoptosis in human MIA PaCa-2 cells assessed as increase in early apoptotic cells at 25 nM in presence of Cu2+ and ATRi incubated for 72 hrs by annexin V and propidium iodide staining based flow cytometry analysis relative to control; assay type: functional; method in brief: as §3
MIA PaCa-2 [12] = test: Induction of apoptosis in human MIA PaCa-2 cells assessed as increase in late apoptotic cells at 25 nM in presence of ATRi incubated for 72 hrs by annexin V and propidium iodide staining based flow cytometry analysis relative to control; assay type: functional; method in brief: as §3
[13] = Cytotoxicity against human PaTu 8902 cells assessed as reduction in cell viability in presence of Cu2+ incubated for 72 hrs by cell titer-glo luminescent cell viability assay; assay type: functional, cell-based; conditions: PaTu 8902, 72 h; method in brief: as §2
MIA PaCa-2 [14] = test: Cytotoxicity against human MIA PaCa2 cells assessed as reduction in cell viability 72 hrs by cell titer-glo luminescent cell viability assay; assay type: functional
Method in brief: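 MIAPACA2 cells in conventional medium without copper supplement got serially diluted compound for 72 h. ATP content was read by CellTiter-Glo, and IC90 (90% proliferation inhibition vs DMSO control) was calculated.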

L3.6pl = test: Cytotoxicity against human L3.6pl cells assessed as reduction in cell viability in presence of Cu2+ incubated for 72 hrs by cell titer-glo luminescent cell viability assay; assay type: functional, cell-based; method in brief: as §2

Structure (SMILES): CN(C)C(=S)NN=Cc1nccc2cc(F)ccc12
- Activity (MIA PaCa-2 [1]): Active
- Activity (MIA PaCa-2 [2]): Active
- Activity (MIA PaCa-2 [3]): inactive
- Activity (MIA PaCa-2 [4]): Active
- IC50 (ASPC1): 1 nM
- Activity (143B): inactive
- IC50 (BXPC-3): 1 nM
- IC50 (PANC-1): 1 nM
- Activity (MIA PaCa-2 [5]): 13.9%
- Activity (MIA PaCa-2 [6]): inactive
- Activity (MIA PaCa-2 [7]): Active
- IC50 (HPAF-II): 1 nM
- Activity (MIA PaCa-2 [8]): 94.9%
- Activity (MIA PaCa-2 [9]): inactive
- Activity [10]: Non-Toxic
- Activity (MIA PaCa-2 [11]): 24.8%
- Activity (MIA PaCa-2 [12]): 18.8%
- IC50 [13]: 1 nM
- IC90 (MIA PaCa-2 [14]): 111 nM
- IC50 (L3.6pl): 1 nM

Reference: ChEMBL document CHEMBL4699407, “Isoquinoline thiosemicarbazone displays potent anticancer activity with in vivo efficacy against aggressive leukemias” (RSC Med Chem, 2020)
